Results on 4 compounds are retold here after ChEMBL document CHEMBL4673330, “Preparations and antioxidant activities of sesamol and it's derivatives” (Bioorg Med Chem Lett, 2021).

What all share (assay type): functional
Test [1] in a line: Antioxidant activity assessed as reduction in lipid peroxidation by measuring antiperoxide-index at 0.2 g/L by thiobarbituric acid method relative to control. More on the design: scale not given: the % may be the effect or the level left. Summed up:
(§1)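 Anti-lipid-peroxidation (antiperoxide index, %) was tested at 0.2–1.2 g/L, with sesamol as positive control. Values are means ± SD from at least eight independent experiments, each in triplicate (n = 3), with t-tests (p < 0.05).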

Test [2] can be described thus: Antioxidant activity assessed as reduction of potassium ferricyanide trivalent iron into potassium ferrocyanide bivalent iron and ferrous iron by measuring eliminate efficiency at 0.2 g/L relative to control. More on the design: scale not given: the % may be the effect or the level left. The gist of the method:
(§2)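 Reducing capacity was read as absorbance at 700 nm, where higher absorbance means greater reducing ability. Tested at 0.2–1.2 g/L against sesamol as positive control. Values are means from at least eight independent experiments, each in triplicate (n = 3), with t-tests (p < 0.05).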

The nature of test [3]: Antioxidant activity assessed as reduction of potassium ferricyanide trivalent iron into potassium ferrocyanide bivalent iron and ferrous iron by measuring eliminate efficiency at 0.4 g/L relative to control. More on the design: scale not given: the % may be the effect or the level left. Summed up:
as §2

Test [4] in a line: Antioxidant activity assessed as hydroxyl radical scavenging rate at 1 g/L relative to control. Summed up:
(§3)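 Hydroxyl radical scavenging was read as absorbance of the reaction solution at 510 nm by a fixed reaction time method. Derivatives were tested at 0.2–1.2 g/L, with sesamol as positive control. Values are means ± SD from at least eight independent experiments, each in triplicate (n = 3), with t-tests (p < 0.05).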

Test [5] can be described thus: Antioxidant activity assessed as reduction in lipid peroxidation by measuring antiperoxide-index at 1 g/L by thiobarbituric acid method relative to control. More on the design: scale not given: the % may be the effect or the level left. Summed up: as §1
The nature of test [6]: Antioxidant activity assessed as hydroxyl radical scavenging rate at 0.6 g/L relative to control. Summed up: as §3
Test [7] can be described thus: Antioxidant activity assessed as superoxide anion radical scavenging rate at 1 g/L relative to control. The gist of the method: (§4)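 Pyrocatechol autoxidation in weak alkaline medium produces a coloured intermediate and superoxide anion; the intermediate absorbs maximally at 320 nm. Scavenging rate was measured at 0.2–1.2 g/L, with sesamol as positive control. Values are means ± SD from at least eight independent experiments, each in triplicate (n = 3), with t-tests (p < 0.05).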

Test [8] in a line: Antioxidant activity assessed as superoxide anion radical scavenging rate at 0.6 g/L relative to control. Summed up: as §4
The nature of test [9]: Antioxidant activity assessed as reduction of potassium ferricyanide trivalent iron into potassium ferrocyanide bivalent iron and ferrous iron by measuring eliminate efficiency at 1 g/L relative to control. On the set-up: scale not given: the % may be the effect or the level left. Summed up:
as §2

Test [10] can be described thus: Antioxidant activity assessed as reduction in lipid peroxidation by measuring antiperoxide-index at 0.6 g/L by thiobarbituric acid method relative to control. On the set-up: scale not given: the % may be the effect or the level left. The gist of the method: as §1
A short description of test [11]: Antioxidant activity assessed as reduction in lipid peroxidation by measuring antiperoxide-index at 0.4 g/L by thiobarbituric acid method relative to control. More on the design: scale not given: the % may be the effect or the level left. The gist of the method: as §1
The nature of test [12]: Antioxidant activity assessed as superoxide anion radical scavenging rate at 1.2 g/L relative to control. Summed up:
as §4

Test [13] in a line: Antioxidant activity assessed as reduction of potassium ferricyanide trivalent iron into potassium ferrocyanide bivalent iron and ferrous iron by measuring eliminate efficiency at 0.8 g/L relative to control. On the set-up: scale not given: the % may be the effect or the level left. The gist of the method: as §2
Test [14] can be described thus: Antioxidant activity assessed as reduction of potassium ferricyanide trivalent iron into potassium ferrocyanide bivalent iron and ferrous iron by measuring eliminate efficiency at 0.6 g/L relative to control. On the set-up: scale not given: the % may be the effect or the level left. Summed up: as §2
Test [15] is described as follows: Antioxidant activity assessed as hydroxyl radical scavenging rate at 0.4 g/L relative to control. The gist of the method: as §3
Test [16] can be described thus: Antioxidant activity assessed as reduction of potassium ferricyanide trivalent iron into potassium ferrocyanide bivalent iron and ferrous iron by measuring eliminate efficiency at 1.2 g/L relative to control. More on the design: scale not given: the % may be the effect or the level left. The gist of the method:
as §2

Test [17] is described as follows: Antioxidant activity assessed as superoxide anion radical scavenging rate at 0.2 g/L relative to control. The gist of the method:
as §4

The nature of test [18]: Antioxidant activity assessed as superoxide anion radical scavenging rate at 0.4 g/L relative to control. The gist of the method:
as §4

Test [19] in a line: Antioxidant activity assessed as reduction in lipid peroxidation by measuring antiperoxide-index at 0.8 g/L by thiobarbituric acid method relative to control. On the set-up: scale not given: the % may be the effect or the level left. Summed up: as §1
The nature of test [20]: Antioxidant activity assessed as hydroxyl radical scavenging rate at 0.2 g/L relative to control. Summed up: as §3
Test [21] can be described thus: Antioxidant activity assessed as hydroxyl radical scavenging rate at 1.2 g/L relative to control. The gist of the method: as §3
Test [22] in a line: Antioxidant activity assessed as superoxide anion radical scavenging rate at 0.8 g/L relative to control. Summed up: as §4
Test [23] can be described thus: Antioxidant activity assessed as reduction in lipid peroxidation by measuring antiperoxide-index at 1.2 g/L by thiobarbituric acid method relative to control. On the set-up: scale not given: the % may be the effect or the level left. The gist of the method: as §1
Test [24] is described as follows: Antioxidant activity assessed as hydroxyl radical scavenging rate at 0.8 g/L relative to control. Summed up:
as §3

With `O=C(Oc1ccc2c(c1)OCO2)c1cccc(Cl)c1Cl`, the Activity in [1] is 11.3%; in [2], 11.3%; in test [3], 27%; in [4], 60.4%; in test [5], 64.4%; in [6] it was 47.9%. The Activity in test [7] came out at 59.9%; in test [8] it was 45.4%; in [9] it was 65.5%; in test [10], 48.8%; in [11] it was 27.1%; in test [12], 60.5%. The Activity in [13] was 59.6%; in [14] it was 51.3%; in test [15], 26.4%; in test [16], 66.2%; in test [17] it was 10.4%; in test [18] it was 23.9%. For the same compound, the Activity in test [19] came out at 58.6%; in test [20], 11.1%; in [21], 61%; in test [22], 54.5%; in test [23] it was 66.4%; in [24], 57.5%.

In the case of `O=C(Oc1ccc2c(c1)OCO2)c1c(Cl)cccc1Cl`, the Activity was found to be 14.1% in test [1]; 14.3% in test [2]; 34.4% in [3]; 76.4% in [4]; 80.2% in test [5]; 60.6% in test [6]. Further, the Activity in test [7] turned out to be 75%; in test [8], 56.9%; in test [9] it was 83.4%; in [10] it was 60.8%; in [11], 33.8%; in test [12] it was 75.8%. The Activity in [13] was found to be 75.8%; in [14], 65.4%; in test [15], 32.7%; in test [16] it was 84.3%; in [17], 13%; in test [18] it was 29.9%. Moreover, the Activity came out at 72.9% in test [19]; 14% in [20]; 77.1% in [21]; 68.2% in test [22]; 82.6% in test [23]; 72.7% in [24].

Consider `O=C(Oc1ccc2c(c1)OCO2)c1ccccc1Cl`, for which the Activity in [1] stood at 14.2%; in test [2], 14.6%; in test [3], 34.9%; in test [4] it was 77.5%; in [5], 81.1%; in [6], 61.5%. Further, the Activity stood at 76.5% in test [7]; 57.9% in [8]; 84.7% in test [9]; 61.4% in test [10]; 34.1% in test [11]; 77.2% in test [12]. Further, the Activity in test [13] was 77%; in [14] it was 66.4%; in [15] it was 34.4%; in test [16] it was 85.6%; in test [17] it was 13.3%; in [18], 30.5%. The Activity in [19] came out at 73.7%; in test [20], 14.2%; in [21], 78.2%; in test [22], 69.5%; in test [23] it was 83.5%; in test [24] it was 73.8%.

As to `O=c1oc2ccc3c(c2c2cc(Cl)ccc12)OCO3`, the Activity turned out to be 16.9% in test [1]; 17% in test [2]; 40.8% in test [3]; 97.4% in [4]; 96.5% in test [5]; 77.3% in [6]. Further, the Activity in test [7] was 95.7%; in [8] it was 72.5%; in test [9] it was 98.8%; in test [10] it was 73.1%; in test [11], 40.6%; in test [12] it was 96.7%. For the same compound, the Activity in [13] amounted to 89.9%; in test [14] it was 77.5%; in test [15], 42.9%; in test [16], 99.8%; in [17], 16.6%; in test [18] it was 38.1%. In addition, the Activity in [19] stood at 87.8%; in test [20], 17.9%; in test [21] it was 98.3%; in test [22], 87%; in test [23], 99.4%; in test [24] it was 92.7%.
